In ChEMBL document CHEMBL5360579, “Exploring the anticancer activity and the mechanism of action of pyrrolomycins F obtained by microwave-assisted total synthesis” (Eur J Med Chem, 2023):
Activity calls are given as the source filed them. The calls are words filed in the database; no cut-off is given here.

Key:
MCF7 [1] = assay: Cytotoxicity against human MCF7 cells assessed as inhibition of cell proliferation incubated for 48 hrs by MTT assay; type: functional, cell-based; details: MCF7, 48 h
Outline: (§1)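 Cells kept in DMEM with 10% heat-inactivated FBS, penicillin/streptomycin, 37 °C, 5% CO2. Plated at 5×10^3 cells/well and left 24 h, then exposed 48 h to 80, 20, 5, 1.25, 0.31 and 0.078 µM (diluted from 5 mM DMSO stocks). MTT added for 2 h at 37 °C, formazan dissolved in DMSO, A570 read. Blank subtracted, viability taken relative to untreated cells. IC50 from a sigmoidal fit of % inhibition vs log concentration. Three experiments, each in triplicate.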

[2] = Cytotoxicity against hTERT-RPE1 cells assessed as inhibition of cell proliferation incubated for 48 hrs by MTT assay; type: toxicity, cell-based, TERT-RPE1; details: human; outline: as §1
[3] = Selectivity index, ratio of IC50 for hTERT-RPE1 cells to IC50 for human HCT-116 cells; type: toxicity; details: hTERT-RPE1 cells versus HCT-116 cells, read-out: Ratio IC50
Outline: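 Ratio of the hTERT-RPE-1 MTT IC50 to the IC50 in HCT116 or MCF-7. Each IC50 comes from a 48 h MTT assay (0.078–80 µM, sigmoidal fit), three experiments in triplicate.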

MCF7 [4] = assay: Induction of morphological changes in human MCF7 cells assessed as reduction in cell clumps at 1 uM incubated for 48 hrs by inverted phase-contrast microscopic analysis; type: functional, cell-based
HCT-116 [5] = assay: Induction of morphological changes in human HCT-116 cells assessed as appearance of flattened cells at 0.5 uM incubated for 48 hrs by inverted phase-contrast microscopic analysis; type: functional, cell-based
MCF7 [6] = assay: Induction of morphological changes in human MCF7 cells assessed as appearance of flattened cells at 1 uM incubated for 48 hrs by inverted phase-contrast microscopic analysis; type: functional, cell-based
HCT-116 [7] = assay: Induction of morphological changes in human HCT-116 cells assessed as development of long elongations from filamentous protrusions resembling filopodia at 0.5 uM incubated for 48 hrs by inverted phase-contrast microscopic analysis; type: functional, cell-based
HCT-116 [8] = assay: Induction of morphological changes in human HCT-116 cells assessed as appearance of actin rich long elongations at 0.5 uM incubated for 48 hrs by rhodamine-phalloidin staining based fluorescence microscopic analysis; type: functional, cell-based
Outline: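 HCT116 on coverslips, treated 48 h at 0.5 µM. Fixed in cold methanol 15 min, permeabilized 15 min in 0.1% Triton X-100/PBS. Stained with 0.165 µM rhodamine-phalloidin for 40 min in the dark at room temperature. Imaged at 640X.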

HCT-116 [9] = assay: Induction of morphological changes in human HCT-116 cells assessed as increase in number of prominent vacuoles at 0.5 uM incubated for 48 hrs by inverted phase-contrast microscopic analysis; type: functional, cell-based
TERT-RPE1 = assay: Induction of morphological changes in hTERT-RPE1 cells at 5 uM incubated for 48 hrs by inverted phase-contrast microscopic analysis; type: toxicity, cell-based; details: human, tert-rpe1, 48 h
HCT-116 [10] = assay: Induction of morphological changes in human HCT-116 cells assessed as appearance of flattened cells at 0.5 uM incubated for 48 hrs by scanning electron microscopic analysis; type: functional, cell-based
Outline: (§2)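 HCT116 on coverslips, treated 48 h at 0.5 µM. Coverslips rinsed in PBS pH 7.4, fixed in 4% glutaraldehyde for 30 min at 4 °C, then imaged by scanning electron microscopy at 5000X and 20000X.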

HCT-116 [11] = assay: Induction of morphological changes in human HCT-116 cells assessed as neuronal sprouting at 0.5 uM incubated for 48 hrs by scanning electron microscopic analysis; type: functional, cell-based; outline: as §2
HCT-116 [12] = assay: Induction of morphological changes in human HCT-116 cells assessed as massive vacuolization at 0.5 uM incubated for 48 hrs by scanning electron microscopic analysis; type: functional, cell-based; outline: as §2
HCT-116 [13] = assay: Induction of morphological changes in human HCT-116 cells assessed as leakage and perforation of cell membranes at 0.5 uM incubated for 48 hrs by scanning electron microscopic analysis; type: functional, cell-based; outline: as §2
HCT-116 [14] = assay: Induction of morphological changes in human HCT-116 cells assessed as intensive membrane ruffling and blebbing at 0.5 uM incubated for 48 hrs by scanning electron microscopic analysis; type: functional, cell-based; outline: as §2
HCT-116 [15] = assay: Induction of morphological changes in human HCT-116 cells assessed as appearance of long and thin filopodia at 0.5 uM incubated for 48 hrs by scanning electron microscopic analysis; type: functional, cell-based; outline: as §2
HCT-116 [16] = assay: Induction of apoptosis in human HCT-116 cells assessed as chromatin condensation at 0.5 uM incubated for 48 hrs by Hoechst 33342 staining based analysis; type: functional, cell-based
Outline: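 HCT116 on coverslips at 5×10^4 cells/well, treated 48 h at 0.5 µM after 24 h attachment. PBS-washed, stained 10 min with Hoechst 33342 (final 1 µg/ml). Nuclei inspected at once by fluorescence microscopy at 640X for chromatin condensation and nuclear fragmentation.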

HCT-116 [17] = assay: Induction of autophagy in human HCT-116 cells assessed as effect on Atg-7 protein expression at 0.5 uM incubated for 48 hrs by Western blot analysis; type: functional, cell-based
HCT-116 [18] = assay: Inhibition of epithelial mesenchymal transition in human HCT-116 cells assessed as effect on E-cadherin protein expression at 0.5 uM incubated for 48 hrs by Western blot analysis; type: functional, cell-based
HCT-116 [19] = assay: Inhibition of epithelial mesenchymal transition in human HCT-116 cells assessed as effect on vimentin protein expression at 0.5 uM incubated for 48 hrs by Western blot analysis; type: functional, cell-based
HCT-116 [20] = assay: Upregulation of cofilin protein expression in human HCT-116 cells at 0.5 uM incubated for 48 hrs by Western blot analysis; type: functional, cell-based
HCT-116 [21] = assay: Induction of intracellular ROS generation in human HCT-116 cells at IC50 measured after 48 hrs by DCFH-DA staining based fluorescence microscopic analysis; type: functional, cell-based
Outline: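 HCT116 on coverslips at 5×10^4 cells/well, treated 48 h at the IC50 concentration. Loaded with 10 µM DCFH-DA for 30 min at 37 °C, then imaged by fluorescence microscopy at 640X.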

HCT-116 [22] = assay: Induction of cell death in human HCT-116 cells assessed as chromatin condensation at 0.5 uM incubated for 48 hrs by acridine orange and ethidium bromide staining based fluorescence microscopic analysis; type: functional
Outline: (§3)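 HCT116 on coverslips (5×10^4 cells/well), 24 h attachment, then exposed 48 h to 0.5 µM. PBS-washed and stained a few minutes with a 1:1 mix of acridine orange (100 µg/mL) and ethidium bromide (100 µg/mL). Viewed at once by fluorescence microscopy at 640X, scoring green vs orange nuclei and punctate cytoplasmic staining.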

HCT-116 [23] = assay: Induction of cell death in human HCT-116 cells assessed as appearance of neutral pH vacuoles originated from engulfment of extracellular fluid at 0.5 uM incubated for 48 hrs by acridine orange and ethidium bromide staining based fluorescence microscopic analysis; type: functional; outline: as §3
HCT-116 [24] = assay: Cytotoxicity against human HCT-116 cells assessed as reduction in colony formation treated for 48 hrs and measured after 10 days post last treatment by crystal violet staining based analysis; type: functional, cell-based; details: dose 0.1-5 µM, time 9.0 day, in the assay text read “7 days” for “10 days”
Outline: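 HCT116 seeded at 5×10^4 cells/well. After 24 h, treated 48 h at 0.1–0.5 and 5 µM, then grown a further 7 days. Fixed and stained 30 min with 6.0% glutaraldehyde plus 0.5% crystal violet, then washed. Dye taken up in 5% acetic acid and read at 592 nm.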

Structure (SMILES)	IC50 (MCF7 [1]) [µM]	IC50 at 48 h [2] [µM]	Activity (MCF7 [4])	Activity (HCT-116 [5])	Activity (MCF7 [6])	Activity (HCT-116 [7])	Activity (HCT-116 [8])	Activity (HCT-116 [9])	Activity (TERT-RPE1)	Activity (HCT-116 [10])	Activity (HCT-116 [11])	Activity (HCT-116 [12])	Activity (HCT-116 [13])	Activity (HCT-116 [14])	Activity (HCT-116 [15])	Activity (HCT-116 [16])	inhibition (HCT-116 [18])	inhibition (HCT-116 [19])	Activity (HCT-116 [20])	Activity (HCT-116 [21])	also measured
O=C(c1cc(Br)ccc1O)c1[nH]c(Cl)c(Br)c1Br	0.65	61.5	Active	Active	Active	Active	Active	Active	Non-Toxic	Active	Active	Active	Active	Active	Active	inactive	inactive	inactive	Active	Active	selectivity ratio [3]: ~100; Activity (HCT-116 [17]): Active; Activity (HCT-116 [22]): inactive; Activity (HCT-116 [23]): Active; Activity (HCT-116 [24]): Dose-Dependent Effect
O=C(c1cc(Br)ccc1O)c1[nH]c(Br)c(Br)c1Br	0.61	62.8	Active	Active	Active	Active	Active	Active	Non-Toxic	Active	Active	Active	Active	Active	Active	inactive	inactive	inactive	Active	Active	selectivity ratio [3]: ~100; Activity (HCT-116 [17]): Active; Activity (HCT-116 [22]): inactive; Activity (HCT-116 [23]): Active; Activity (HCT-116 [24]): Dose-Dependent Effect
O=C(c1cc(Br)cc(Br)c1O)c1[nH]c(Br)c(Br)c1Br	1.2	57.7	Active	Active	Active	Active	Active	Active	Non-Toxic	Active	Active	Active	Active	Active	Active	inactive	inactive	inactive	Active	Active	Activity (HCT-116 [22]): inactive; Activity (HCT-116 [23]): Active
O=C(c1cc(Br)ccc1O)c1[nH]c(Cl)c(Cl)c1Br	1.21	175	Active	Active	Active	Active	Active	Active	Non-Toxic	Active	Active	Active	Active	Active	Active	inactive	inactive	inactive	Active	Active	selectivity ratio [3]: ~100; Activity (HCT-116 [17]): Active; Activity (HCT-116 [22]): inactive; Activity (HCT-116 [23]): Active; Activity (HCT-116 [24]): Dose-Dependent Effect
O=C(c1cc(Br)ccc1O)c1[nH]c(Br)c(Cl)c1Br	0.73	86.6	Active	Active	Active	Active	Active	Active	Non-Toxic	Active	Active	Active	Active	Active	Active	inactive	inactive	inactive	Active	Active	selectivity ratio [3]: ~100; Activity (HCT-116 [17]): Active; Activity (HCT-116 [22]): inactive; Activity (HCT-116 [23]): Active; Activity (HCT-116 [24]): Dose-Dependent Effect
